From ChEMBL document CHEMBL3244283, “Synthesis and biological activity of potential antimetabolites” (1977)
Values after ≈ are worked out from the molar mass of the structure shown. Active and inactive are the calls of the source. The calls are words filed in the database; no cut-off is given here.

Tests used:
[1] = Cytotoxicity against human NCI-[…] cells assessed as growth inhibition; type: functional
Procedure, shortened: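 Run through the NCI routine preliminary in vitro cell-culture screen (9KB system) on human epidermoid carcinoma of the nasopharynx. ED50 is the concentration giving 50% growth inhibition relative to untreated controls.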

L1210 = assay: Antitumor activity against mouse L1210 cells allografted in BDF1 mouse; type: functional, cell-based
Procedure, shortened: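 Run through the NCI routine preliminary in vivo screen (2LE system). L1210 lymphoid leukemia was carried in BDF1 host mice.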

Escherichia coli [2] = assay: Inhibition of Escherichia coli aspartate transcarbamylase assessed as interaction between aspartate and carbamyl phosphate at 66 mM relative to control
Procedure, shortened: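 E. coli aspartate transcarbamylase (0.1 per ml) catalysed the reaction of 5 mM aspartate with 4 mM carbamyl phosphate. Test agent was present at 66 mM, and phosphate at the same concentration served as a comparison. Enzyme activity was read colorimetrically. Inhibition is expressed as a percentage relative to the uninhibited reaction.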

Escherichia coli [3] = assay: Irreversible inhibition of Escherichia coli aspartate transcarbamylase in presence of aspartate
Escherichia coli [4] = assay: Irreversible inhibition of Escherichia coli aspartate transcarbamylase in absence of aspartate

Row | SMILES | ED50 [1] [µg/mL] | Activity (L1210) | inhibition (Escherichia coli [2]) [%] | inhibition (Escherichia coli [3]) | inhibition (Escherichia coli [4])
1 | NC(Cc1ccc(O)cc1)C(=O)CCl (stereo not drawn) | 2.1 (≈ 9.83 µM) | inactive | – | – | –
2 | NCCCCC(N)C(=O)CCl (stereo not drawn) | 2.7 (≈ 15.1 µM) | inactive | – | – | –
3 | CC(C)CC(N)C(=O)CCl (stereo not drawn) | 7.6 (≈ 46.4 µM) | inactive | – | – | –
4 | O=C(CCl)NP(=O)([O-])[O-].[Li+].[Li+] | 2.5 | inactive | 60 | inactive | inactive
5 | NC(Cc1ccccc1)C(=O)CCl (stereo not drawn) | 4 (≈ 20.2 µM) | inactive | – | – | –
